ChEMBL document CHEMBL2311356, “The effect of 17-N substituents on the activity of the opioid κ receptor in nalfurafine derivatives” (Bioorg Med Chem Lett, 2013)

Tests used:
[1] = target: T1, Kappa-type opioid receptor (Homo sapiens, UniProt P41145); test: Agonist activity at human recombinant kappa opioid receptor expressed in CHO cells after 2 hrs by [35S]-GTPgammaS binding assay relative to control; type: functional, cell-based
Procedure, shortened: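 CHO cell membranes carrying the recombinant human κ receptor were incubated with [³⁵S]GTPγS, GDP and the test agent. U-69,593 served as the reference κ agonist. Values are means of four samples.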

[2] = target: Kappa-type opioid receptor (Cavia porcellus, UniProt P41144); test: Displacement of [3H]U69593 from kappa opioid receptor in guinea pig cerebellum after 1 hr by liquid scintillation counting analysis
Kappa-type opioid receptor (Cavia porcellus, UniProt P41144), sequence (P41144 whole entry): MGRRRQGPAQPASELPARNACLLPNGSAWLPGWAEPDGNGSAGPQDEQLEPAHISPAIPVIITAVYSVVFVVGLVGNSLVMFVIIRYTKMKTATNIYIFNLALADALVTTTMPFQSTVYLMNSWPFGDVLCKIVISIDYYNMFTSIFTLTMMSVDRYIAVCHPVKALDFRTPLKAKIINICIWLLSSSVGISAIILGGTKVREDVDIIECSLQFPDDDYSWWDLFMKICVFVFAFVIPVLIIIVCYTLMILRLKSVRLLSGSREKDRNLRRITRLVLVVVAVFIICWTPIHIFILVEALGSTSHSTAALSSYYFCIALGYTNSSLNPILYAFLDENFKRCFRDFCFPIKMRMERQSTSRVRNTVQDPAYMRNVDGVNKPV
Procedure, shortened: (§1)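 Radioligand displacement from membranes used [³H]DAMGO for μ and [³H]DPDPE for δ, both on mouse whole brain without cerebellum. For κ it used [³H]U-69,593 on guinea pig cerebellum. Values are means of three samples.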

[3] = target: T1, Kappa-type opioid receptor; test: Agonist activity at human recombinant kappa opioid receptor expressed in CHO cells after 2 hrs by [35S]-GTPgammaS binding assay; type: functional, cell-based
Procedure, shortened: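 CHO cell membranes carrying the recombinant human κ receptor were incubated with [³⁵S]GTPγS, GDP and the test agent. Values are means of four samples.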

Mu-type opioid receptor = Mu-type opioid receptor (Mus musculus, UniProt P42866); test: Displacement of [3H]DAMGO from mu opioid receptor in mouse whole brain membranes without cerebellum after 1 hr by liquid scintillation counting analysis; type: cell membranes, Membrane; procedure, shortened: as §1
Mu-type opioid receptor, sequence (P42866 whole entry): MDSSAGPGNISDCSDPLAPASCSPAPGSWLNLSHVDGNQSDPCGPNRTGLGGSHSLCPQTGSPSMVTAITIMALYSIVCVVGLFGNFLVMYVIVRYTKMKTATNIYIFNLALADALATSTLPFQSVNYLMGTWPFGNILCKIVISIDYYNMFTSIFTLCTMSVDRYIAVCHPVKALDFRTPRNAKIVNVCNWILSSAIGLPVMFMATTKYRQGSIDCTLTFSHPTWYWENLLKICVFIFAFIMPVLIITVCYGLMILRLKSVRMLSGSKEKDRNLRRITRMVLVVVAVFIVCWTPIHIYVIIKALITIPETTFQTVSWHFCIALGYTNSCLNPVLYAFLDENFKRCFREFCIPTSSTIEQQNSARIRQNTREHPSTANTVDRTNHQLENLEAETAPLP

[4] = target: Delta-type opioid receptor (Mus musculus, UniProt P32300); test: Displacement of [3H]DPDPE from delta opioid receptor in mouse whole brain membranes without cerebellum after 1 hr by liquid scintillation counting analysis; type: cell membranes, Membrane; procedure, shortened: as §1
Delta-type opioid receptor, sequence (P32300 whole entry): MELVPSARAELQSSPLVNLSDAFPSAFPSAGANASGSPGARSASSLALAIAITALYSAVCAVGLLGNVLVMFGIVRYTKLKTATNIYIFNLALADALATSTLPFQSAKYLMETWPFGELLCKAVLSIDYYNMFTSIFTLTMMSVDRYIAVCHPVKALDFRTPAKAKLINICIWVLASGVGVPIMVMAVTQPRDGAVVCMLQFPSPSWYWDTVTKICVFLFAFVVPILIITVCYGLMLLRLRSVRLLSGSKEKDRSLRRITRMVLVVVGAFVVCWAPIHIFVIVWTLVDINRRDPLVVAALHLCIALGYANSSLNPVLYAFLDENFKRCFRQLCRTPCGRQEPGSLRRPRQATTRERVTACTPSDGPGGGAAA

[5] = Selectivity ratio of Ki for mu opioid receptor in mouse whole brain membranes without cerebellum to Ki for kappa opioid receptor in guinea pig cerebellum; type: cell membranes
[6] = Selectivity ratio of Ki for delta opioid receptor in mouse whole brain membranes without cerebellum to Ki for kappa opioid receptor in guinea pig cerebellum; type: cell membranes

T1 sequence (P41145 whole entry): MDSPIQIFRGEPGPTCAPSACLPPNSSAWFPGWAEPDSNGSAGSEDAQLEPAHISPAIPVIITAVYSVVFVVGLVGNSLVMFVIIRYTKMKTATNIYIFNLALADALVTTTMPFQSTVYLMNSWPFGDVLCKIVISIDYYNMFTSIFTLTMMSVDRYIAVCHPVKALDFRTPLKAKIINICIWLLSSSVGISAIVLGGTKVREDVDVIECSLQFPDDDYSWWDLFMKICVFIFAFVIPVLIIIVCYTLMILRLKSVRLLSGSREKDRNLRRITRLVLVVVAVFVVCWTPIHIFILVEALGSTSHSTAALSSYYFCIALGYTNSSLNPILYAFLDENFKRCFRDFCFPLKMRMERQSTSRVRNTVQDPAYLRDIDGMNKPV

| Structure (SMILES) | Emax [1] [%] | Ki [2] [nM] | EC50 [3] [nM] | Ki (Mu-type opioid receptor) [nM] | Ki [4] [nM] | Ratio Ki [5] | Ratio Ki [6] |
| --- | --- | --- | --- | --- | --- | --- | --- |
| CN(CCC[C@]1(O)[C@H]2CCN(CC(F)F)[C@@H]1Cc1ccc(O)c(O)c12)C(=O)/C=C/c1ccoc1 | 101 | 2.19 | 22.4 | > 1000 | > 1000 |  |  |
| CCN1CC[C@H]2c3c(ccc(O)c3O)C[C@@H]1[C@]2(O)CCCN(C)C(=O)/C=C/c1ccoc1 | 97.4 | 0.625 | 3.79 | 11 | 512 | 17.6 | 818 |
| CN(CCC[C@]1(O)[C@H]2CCN(C)[C@@H]1Cc1ccc(O)c(O)c12)C(=O)/C=C/c1ccoc1 | 90.4 | 0.735 | 11.3 | 2.77 | 35.7 | 3.77 | 48.6 |
| CCCN1CC[C@H]2c3c(ccc(O)c3O)C[C@@H]1[C@]2(O)CCCN(C)C(=O)/C=C/c1ccoc1 | 86.5 | 0.328 | 2.72 | 19.2 | 176 | 58.4 | 537 |
| CN(CCC[C@]1(O)[C@H]2CCN(CCF)[C@@H]1Cc1ccc(O)c(O)c12)C(=O)/C=C/c1ccoc1 | 95.2 | 0.507 | 2.23 | 8.39 | > 1000 | 16.6 |  |
| CC(C)CN1CC[C@H]2c3c(ccc(O)c3O)C[C@@H]1[C@]2(O)CCCN(C)C(=O)/C=C/c1ccoc1 | 99.5 | 0.59 | 8.07 | 46.2 | 514 | 78.4 | 872 |
| CN(CCC[C@]1(O)[C@H]2CCN(CC(F)(F)F)[C@@H]1Cc1ccc(O)c(O)c12)C(=O)/C=C/c1ccoc1 | 89 | 4.58 | 32.2 | > 1000 | > 1000 |  |  |
| CN(C(=O)/C=C/c1ccoc1)[C@@H]1CC[C@@]2(O)[C@H]3Cc4ccc(O)c5c4[C@@]2(CCN3CC2CC2)[C@H]1O5 | 98.1 |  |  |  |  |  |  |
